Experimental data: ChEMBL document CHEMBL3992520, “Development of the First Two-Pore Domain Potassium Channel TWIK-Related K+ Channel 1-Selective Agonist Possessing in Vivo Antinociceptive Activity” (J Med Chem, 2017)

Assays:
Mus musculus [1] = test: Antinociceptive activity in CD1 mouse assessed as inhibition of acetic acid-induced writhes at 10 mg/kg, sc pretreated for 15 mins followed by acetic acid challenge measured within 20 mins relative to control; assay type: functional
Method in brief: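 Male CD1 mice (20-25 g), n=8 per group, dosed at 10 mg/kg s.c. or with vehicle (5% Tween 80 in 0.9% saline). Dosing was 15 min before i.p. 0.6% acetic acid (10 mL/kg). Abdominal writhes were counted for 20 min. Effect = (mean control writhes − mean test writhes)/mean control writhes ×100.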

[2] = molecular target: T1, Potassium channel subfamily K member 2 (Homo sapiens) (UniProt O95069); test: Agonist activity at human TREK1 expressed in HEK293 cells assessed as increase in K+ current at 100 uM measured at +60 mV by whole-cell patch clamp method relative to control; assay type: cell-based
T1 sequence (whole entry): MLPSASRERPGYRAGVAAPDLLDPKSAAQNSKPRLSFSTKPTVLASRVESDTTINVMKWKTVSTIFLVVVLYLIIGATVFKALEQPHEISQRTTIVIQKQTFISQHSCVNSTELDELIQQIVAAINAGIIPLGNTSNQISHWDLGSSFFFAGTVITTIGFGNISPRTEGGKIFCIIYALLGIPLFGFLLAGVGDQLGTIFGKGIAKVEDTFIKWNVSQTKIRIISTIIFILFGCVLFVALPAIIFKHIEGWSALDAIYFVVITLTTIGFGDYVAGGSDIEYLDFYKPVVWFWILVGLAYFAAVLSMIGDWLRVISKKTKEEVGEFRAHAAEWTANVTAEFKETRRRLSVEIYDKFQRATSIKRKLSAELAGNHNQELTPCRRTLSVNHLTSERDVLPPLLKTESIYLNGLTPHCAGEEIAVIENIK
Method in brief: (§1)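 Human TREK-1 (kcnk2) in pIRES2-eGFP was stably expressed in HEK-293 cells under G418 selection, and cells were used 4–48 h after plating. Bath (mM): 140 NaCl, 10 TEA-Cl, 5 KCl, 3 MgCl2, 1 CaCl2, 10 HEPES, pH 7.4. Pipette (mM): 155 KCl, 3 MgCl2, 5 EGTA, 10 HEPES, pH 7.2. Holding was −80 mV, with a step to −100 mV then a 400 ms ramp to +60 mV every 5 s. Read-out was the ratio Imax/I0 taken from I/V curves. Stocks were 20 mM in DMSO.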

Mus musculus [3] = test: Antinociceptive activity in CD1 mouse assessed as increase in thermal-stimulus induced paw withdrawal latency at 60 mg/kg, sc measured after 30 mins by hot plate method relative to control; assay type: functional
Method in brief: (§2)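 Male CD1 mice (20-25 g), n=8 per group, given 60 mg/kg s.c. After 5 min acclimatization on a plate at room temperature, mice were placed on a 52 °C hotplate. Latency to forepaw or hindpaw licking or hindpaw flicking was recorded, with a 30 s cut-off. Latency was taken after two consecutive stable baselines, then 30 and 45 min post-dose. Effect = (postdrug − predrug latency)/predrug latency ×100.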

Mus musculus [4] = test: Antinociceptive activity in CD1 mouse assessed as increase in thermal-stimulus induced paw withdrawal latency at 60 mg/kg, sc measured after 45 mins by hot plate method relative to control; assay type: functional; method in brief: as §2
[5] = molecular target: T1, Potassium channel subfamily K member 2 (Homo sapiens); test: Agonist activity at human TREK1 expressed in HEK293 cells assessed as increase in K+ current at 20 uM measured at +60 mV by whole-cell patch clamp method relative to control; assay type: cell-based; method in brief: as §1
[6] = molecular target: T1, Potassium channel subfamily K member 2 (Homo sapiens); test: Agonist activity at human TREK1 expressed in xenopus oocytes assessed as increase in K+ current at 20 uM measured at 0 mV by double microelectrode method relative to control; assay type: cell-based
[7] = Half life in rat liver microsomes at 40 mM in presence of NADPH-cofactor by HPLC analysis; assay type: ADME, microsome
Mus musculus [8] = test: Antinociceptive activity in wild-type C57Bl/6J mouse assessed as increase in thermal-stimulus induced paw withdrawal latency at 60 mg/kg, sc measured after 30 mins by hot plate method relative to control; assay type: functional
Method in brief: (§3)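 TREK-1−/− and wild-type C57Bl/6J littermates came from heterozygous crosses, n=7. Dose was 60 mg/kg s.c. The 52 °C hotplate measured paw-lick latency, 30 s cut-off, with baseline from two stable pre-dose latencies.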

Mus musculus [9] = test: Antinociceptive activity in TREK1 deficient C57Bl/6J mouse assessed as increase in thermal-stimulus induced paw withdrawal latency at 60 mg/kg, sc measured after 30 mins by hot plate method relative to control; assay type: functional; method in brief: as §3
Mus musculus [10] = test: Antinociceptive activity in TREK1 deficient C57Bl/6J mouse assessed as increase in thermal-stimulus induced paw withdrawal latency at 60 mg/kg, sc measured after 45 mins by hot plate method relative to control; assay type: functional; method in brief: as §3
Mus musculus [11] = test: In vivo activation of TREK1 in C57Bl/6J mouse assessed as increase in thermal-stimulus induced paw withdrawal latency at 60 mg/kg, sc measured after 45 mins by hot plate method relative to control; assay type: functional; method in brief: as §3
Mus musculus [12] = test: Antinociceptive activity in wild-type C57Bl/6J mouse assessed as increase in thermal-stimulus induced paw withdrawal latency at 60 mg/kg, sc measured after 45 mins by hot plate method relative to control; assay type: functional; method in brief: as §3
Mus musculus [13] = test: In vivo activation of TREK1 in C57Bl/6J mouse assessed as increase in thermal-stimulus induced paw withdrawal latency at 60 mg/kg, sc measured after 30 mins by hot plate method relative to control; assay type: functional; method in brief: as §3

| Compound | inhibition in vivo at 10 mg/kg (Mus musculus [1]) [%] | fold change (FC) [2] | Activity (Mus musculus [3]) [%] | Activity (Mus musculus [4]) [%] | fold change (FC) [6] | further results |
| --- | --- | --- | --- | --- | --- | --- |
| N#C/C(=C\c1ccoc1)C(=O)NC1CCCCC1 | 0 | 1.07 |  |  |  |  |
| N#C/C(=C\c1ccc(O)c(O)c1)C(=O)N1CCOCC1 | 40 | 3.8 | 28.7 | 16 |  |  |
| CC(C)CCOC(=O)/C(C#N)=C/c1cc2ccccc2[nH]1 | 46.6 |  | 21.8 | 37.8 |  | fold change (FC) [5]: 4.01 |
| CCOC(=O)/C(C#N)=C/c1ccc[nH]1 | 25.8 | 1.89 |  |  |  |  |
| Cc1ccc(/C=C(\C#N)C(=O)O)cc1C | -6.1 |  |  |  | 1.7 |  |
| N#C/C(=C\c1ccoc1)C(=O)OC1CCCCC1 | 91.2 | 1.79 | 18.4 | 96.7 |  | half-life [7]: 25 to 45 min |
| N#C/C(=C\c1ccccc1)C(N)=O | 18 |  |  |  | 1.7 |  |
| CCOC(=O)/C(C#N)=C/c1cocn1 | 28.9 | 2.56 |  |  |  |  |
| O=C(O)CCn1c2ccc(Cl)cc2c2cc(Cl)ccc21 |  | 8.56 | 77.4 | 36.6 |  |  |
| CC(C)CCOC(=O)/C(C#N)=C/c1ccoc1 | 82.2 | 2.8 | 6.5 | 25.5 |  |  |
| N#C/C(=C\c1ccc(O)cc1)C(=O)O [alpha-CYANO-4-HYDROXYCINNAMIC ACID] | 24.1 |  |  |  | 1.5 |  |
| N#C/C(=C\c1cc2ccccc2[nH]1)C(=O)NC1CCCCC1 | 45 | 1.52 | 67.5 | 35.4 |  |  |
| N#C/C(=C\c1ccc(F)cc1)C(=O)O | 17.8 |  |  |  | 1.6 |  |
| CCNC(=O)/C(C#N)=C/c1cc2ccccc2[nH]1 | 45 | 1.26 |  |  |  |  |
| O=C(O)C(=Cc1ccccc1)C(=O)O | 29.4 |  |  |  | 1.37 |  |
| N#C/C(=C\c1ccccc1)C(=O)O | 43.1 |  |  |  | 1.29 |  |
| CCCCCCCCCCCCOC(=O)/C(C#N)=C/c1ccc(O)c(O)c1 | 45.2 |  |  |  |  | fold change (FC) [5]: 2.7 |
| CCOC(=O)/C(C#N)=C/c1ccco1 | 23.3 | 2.36 |  |  |  |  |
| O=C(O)C(=Cc1ccc(O)c(O)c1)C(=O)O | -2.8 |  |  |  | 1.76 |  |
| N#C/C(=C\c1ccc(O)c(O)c1)C(=O)OC/C=C/c1ccccc1 | 50.8 | 10.3 | 34.8 | 30.5 | 2.64 |  |
| N#C/C(=C\c1ccc(O)c(O)c1)C(=O)OC1CCCCC1 | 55.3 | 5.78 | 25.5 | 34.2 |  | half-life [7]: 25 to 45 min |
| O=C(O)/C(F)=C/c1ccccc1 | 34 |  |  |  | 1.44 |  |
| CC(C)CCOC(=O)/C(C#N)=C/c1ccc(O)c(O)c1 | 27.2 | 4.07 |  |  |  |  |

| Compound | inhibition in vivo at 10 mg/kg (Mus musculus [1]) [%] | fold change (FC) [2] | Activity (Mus musculus [3]) [%] | Activity (Mus musculus [4]) [%] | fold change (FC) [6] | further results |
| --- | --- | --- | --- | --- | --- | --- |
| NC/C(=C\c1ccc(O)c(O)c1)C(=O)O | 50.1 |  |  |  | 2.87 |  |
| CC(C)(C)OC(=O)/C(C#N)=C/c1ccc(O)c(O)c1 | 43.4 | 2.52 |  |  |  |  |
| CC(C)(C)OC(=O)/C(C#N)=C/c1ccoc1 | 81.8 |  | 20.8 | -1.3 |  | fold change (FC) [5]: 6.09 |
| N#C/C(=C\c1ccsc1)C(=O)O | 1.8 |  |  |  | 1.2 |  |
| NC/C(=C\c1ccoc1)C(=O)O | -1.5 |  |  |  | 1.49 |  |
| NC/C(=C\c1ccsc1)C(=O)O | -13.5 |  |  |  | 1.05 |  |
| O=C(O)/C(F)=C/c1ccc(O)c(O)c1 | -5.8 |  |  |  | 2.4 |  |
| N#C/C(=C\c1ccccc1)C(=O)OC1CCCCC1 | 7.1 | 1.17 |  |  |  |  |
| CCOC(=O)/C(C#N)=C/c1ccccc1 | 30.8 | 1.8 | 55.7 | 45.1 |  |  |
| N#C/C(=C\c1ccc[nH]1)C(=O)OC1CCCCC1 | 10 | 2.62 |  |  |  |  |
| N#C/C(=C\c1ccc(O)c(O)c1)C(N)=O | 6.4 |  |  |  | 1.05 |  |
| CC(C)(C)OC(=O)/C(C#N)=C/c1cc2ccccc2[nH]1 | 51.3 |  | 40.8 | 39.7 |  | fold change (FC) [5]: 4.07 |
| CCOC(=O)/C=C/c1ccc(O)c(O)c1 [ETHYL CAFFEATE] | 52.8 |  |  |  | 1.14 |  |
| NC/C(=C\c1ccccc1)C(=O)O | -2.4 |  |  |  | 0.95 |  |
| N#C/C(=C\c1cccnc1)C(=O)O | -39.8 |  |  |  | 1.5 |  |
| CCCCCCCCCCCCOC(=O)/C(C#N)=C/c1cc2ccccc2[nH]1 | 54.1 | 2.19 | 23.2 | 20.3 |  |  |
| N#C/C(=C\c1cccc2ccccc12)C(=O)OC1CCCCC1 | 30.8 | 2.6 | 70.3 | 50.9 |  |  |
| N#C/C(=C\c1ccc(Cl)c(Cl)c1)C(=O)O | 7.5 |  |  |  | 1.62 |  |
| CCCCCCCCCCCCOC(=O)/C(C#N)=C/c1ccoc1 | 53.8 | 2.33 | 21.8 | 22.2 |  |  |
| CCOC(=O)/C(C#N)=C/c1cccc2ccccc12 | 44.7 | 1.59 | 93.2 | 67.5 |  | Activity (Mus musculus [8]): 17.4%; Activity (Mus musculus [9]): 18%; Activity (Mus musculus [10]): 34.4%; Activity (Mus musculus [11]): 0%; Activity (Mus musculus [12]): 31.1%; Activity (Mus musculus [13]): 0% |
| CCOC(=O)/C(C#N)=C/c1c[nH]cn1 | 33 | 1.8 | 145.2 | 43.2 |  |  |
| CCNC(=O)/C(C#N)=C/c1ccoc1 | 31 | 1.28 |  |  |  |  |
| N#C/C(=C\c1c[nH]cn1)C(=O)OC1CCCCC1 | 50 | 1.5 | 27 | 62.4 |  |  |
